Assay results: ChEMBL document CHEMBL5653632, “PRMT5 inhibition disrupts splicing and stemness in glioblastoma” (Nat Commun, 2021)
The source made the active and inactive calls. The calls are words filed in the database; no cut-off is given here.

Experiments:
G561 = assay: Antiproliferative activity against human G561 cells at 1 uM incubated for 9 to 12 days by IncuCyte zoom live-cell imaging analysis; type: functional, cell-based; details: time 9-12 day
In short: (§1)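 Adherent GSCs were cultured in serum-free medium with EGF and bFGF on poly-L-ornithine/laminin and plated in triplicate in 96-well plates. They were treated at 1 µM, with 1 µM SGC2096 or 0.05% DMSO as controls, for 9–12 days or until DMSO wells were confluent. Medium with drug was refreshed every 5 days. IncuCyte confluence was imaged every 8 h and normalized to each well's initial confluence.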

G411 = assay: Antiproliferative activity against human G411 cells at 1 uM incubated for 9 to 12 days by IncuCyte zoom live-cell imaging analysis; type: functional, cell-based; details: time 9-12 day; in short: as §1
G583 = assay: Antiproliferative activity against human G583 cells at 1 uM incubated for 9 to 12 days by IncuCyte zoom live-cell imaging analysis; type: functional, cell-based; details: time 9-12 day; in short: as §1
[1] = target: Protein arginine N-methyltransferase 5 (Homo sapiens) (UniProt O14744); assay: Inhibition of PRMT5 in human G411 cells assessed as reduction in SDMA level at 1 uM after 5 days by Western blot analysis; type: cell-based; details: time 5.0 day
Sequence of Protein arginine N-methyltransferase 5 (Homo sapiens) (O14744 whole entry): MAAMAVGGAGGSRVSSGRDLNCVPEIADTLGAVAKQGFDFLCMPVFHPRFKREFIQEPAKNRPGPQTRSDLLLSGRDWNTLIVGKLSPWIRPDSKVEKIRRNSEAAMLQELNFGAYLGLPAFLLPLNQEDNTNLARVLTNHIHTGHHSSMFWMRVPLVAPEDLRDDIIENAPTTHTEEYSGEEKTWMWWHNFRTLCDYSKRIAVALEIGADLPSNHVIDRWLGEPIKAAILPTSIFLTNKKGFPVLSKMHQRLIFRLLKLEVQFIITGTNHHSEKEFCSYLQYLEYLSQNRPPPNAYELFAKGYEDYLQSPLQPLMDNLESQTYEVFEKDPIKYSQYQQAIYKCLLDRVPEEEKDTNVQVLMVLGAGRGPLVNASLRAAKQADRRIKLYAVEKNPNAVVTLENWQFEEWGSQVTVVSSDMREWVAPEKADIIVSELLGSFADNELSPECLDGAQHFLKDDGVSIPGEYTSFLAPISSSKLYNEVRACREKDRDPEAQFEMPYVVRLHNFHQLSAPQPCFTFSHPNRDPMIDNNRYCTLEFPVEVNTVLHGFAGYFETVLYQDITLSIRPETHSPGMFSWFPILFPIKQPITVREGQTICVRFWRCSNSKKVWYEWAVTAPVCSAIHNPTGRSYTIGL
In short: (§2)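 Symmetric dimethylarginine on SmB/B' was measured by western blot with IRDye secondary antibodies and infrared imaging.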

[2] = target: Protein arginine N-methyltransferase 5 (Homo sapiens) (UniProt O14744); assay: Inhibition of PRMT5 in human G561 cells assessed as reduction in SDMA level at 1 uM after 5 days by Western blot analysis; type: cell-based; details: time 5.0 day; in short: as §2
[3] = target: Protein arginine N-methyltransferase 5 (Homo sapiens) (UniProt O14744); assay: Inhibition of PRMT5 in human G583 cells assessed as reduction in SDMA level at 1 uM after 5 days by Western blot analysis; type: cell-based; details: time 5.0 day; in short: as §2

- inhibition [1]: inactive
- inhibition [2]: inactive
- inhibition [3]: inactive
SMILES: O=C(NC[C@H](O)CN1CCCCC1)c1ccnc(NC2CCC2)c1
- Activity (G561): inactive
- Activity (G411): inactive
- Activity (G583): inactive
